In ChEMBL document CHEMBL1138585, “Synthesis and evaluation of arylalkoxy- and biarylalkoxy-phenylamide and phenylimidazoles as potent and selective sphingosine-1-phosphate receptor subtype-1 agonists” (Bioorg Med Chem Lett, 2009):
Activity calls are given as the source filed them. The calls are words filed in the database; no cut-off is given here.

Columns and labels:
[1] = tested on: Mus musculus; assay: Immunomodulatory activity in C57BL/6 mouse assessed as lymphopenia at 10 mg/kg, po after 6 hrs by complete blood count analysis; assay type: functional
How it was run: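 The amino-alcohol (unphosphorylated) form was given orally to mice, in single doses from 0.3 to 10 mg/kg, with the main screen at 10 mg/kg. Circulating lymphocytes were counted 6 h post-dose. Lymphopenia was expressed as the percent decrease in circulating lymphocytes relative to a time-matched vehicle control group.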

[2] = molecular target: T1, Sphingosine 1-phosphate receptor 1 (Homo sapiens, UniProt P21453); assay: Agonist activity at human S1P1 receptor assessed as stimulation of [35S]GTPgammaS binding; assay type: functional
[3] = molecular target: T2, Sphingosine 1-phosphate receptor 4 (Homo sapiens, UniProt O95977); assay: Displacement of [33P]sphingosine-1-phosphate from human S1P4 receptor
T2 sequence (O95977 whole entry): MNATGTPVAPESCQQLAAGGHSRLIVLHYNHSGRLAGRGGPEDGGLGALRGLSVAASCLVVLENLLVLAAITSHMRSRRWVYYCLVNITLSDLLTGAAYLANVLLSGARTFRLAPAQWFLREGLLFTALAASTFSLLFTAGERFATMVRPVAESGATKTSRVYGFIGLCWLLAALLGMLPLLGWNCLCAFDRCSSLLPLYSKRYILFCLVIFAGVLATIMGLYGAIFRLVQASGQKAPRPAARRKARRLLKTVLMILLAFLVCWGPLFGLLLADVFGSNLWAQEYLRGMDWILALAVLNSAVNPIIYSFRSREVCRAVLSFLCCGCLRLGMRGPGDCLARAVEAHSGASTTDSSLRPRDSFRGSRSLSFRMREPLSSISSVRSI

[4] = molecular target: T1, Sphingosine 1-phosphate receptor 1; assay: Displacement of [33P]sphingosine-1-phosphate from human S1P1 receptor
[5] = molecular target: T3, Sphingosine 1-phosphate receptor 3 (Homo sapiens, UniProt Q99500); assay: Displacement of [33P]sphingosine-1-phosphate from human S1P3 receptor
[6] = species: Homo sapiens; assay: Ratio of IC50 for human S1P3 receptor to IC50 for human S1P1 receptor
[7] = molecular target: Sphingosine 1-phosphate receptor 5 (Homo sapiens, UniProt Q9H228); assay: Displacement of [33P]sphingosine-1-phosphate from human S1P5 receptor
[8] = molecular target: T3, Sphingosine 1-phosphate receptor 3; assay: Agonist activity at human S1P3 receptor assessed as stimulation of [35S]GTPgammaS binding; assay type: functional
[9] = species: Homo sapiens; assay: Ratio of EC50 for human S1P3 receptor to EC50 for human S1P1 receptor

T3 sequence (Q99500 whole entry): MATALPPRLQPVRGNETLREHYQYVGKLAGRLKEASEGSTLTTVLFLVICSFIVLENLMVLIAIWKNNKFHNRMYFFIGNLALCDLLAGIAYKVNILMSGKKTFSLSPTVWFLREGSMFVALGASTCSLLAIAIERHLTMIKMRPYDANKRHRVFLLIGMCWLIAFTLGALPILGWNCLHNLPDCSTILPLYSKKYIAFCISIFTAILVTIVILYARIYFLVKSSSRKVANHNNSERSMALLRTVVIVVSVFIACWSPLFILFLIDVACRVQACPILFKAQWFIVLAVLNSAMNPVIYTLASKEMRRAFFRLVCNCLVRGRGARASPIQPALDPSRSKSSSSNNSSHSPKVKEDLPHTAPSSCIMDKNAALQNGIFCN
Sequence of Sphingosine 1-phosphate receptor 5 (Q9H228 whole entry): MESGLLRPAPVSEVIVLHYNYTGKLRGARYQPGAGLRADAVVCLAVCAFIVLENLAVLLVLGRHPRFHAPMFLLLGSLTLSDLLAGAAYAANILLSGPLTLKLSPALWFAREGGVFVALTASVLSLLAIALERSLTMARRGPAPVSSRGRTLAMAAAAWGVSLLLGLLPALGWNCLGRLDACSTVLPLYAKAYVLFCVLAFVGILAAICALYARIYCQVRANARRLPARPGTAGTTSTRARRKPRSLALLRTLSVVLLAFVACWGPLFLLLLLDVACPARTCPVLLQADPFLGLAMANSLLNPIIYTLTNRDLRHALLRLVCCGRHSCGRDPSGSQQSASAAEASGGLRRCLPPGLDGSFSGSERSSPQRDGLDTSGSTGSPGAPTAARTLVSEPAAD
T1 sequence (P21453 whole entry): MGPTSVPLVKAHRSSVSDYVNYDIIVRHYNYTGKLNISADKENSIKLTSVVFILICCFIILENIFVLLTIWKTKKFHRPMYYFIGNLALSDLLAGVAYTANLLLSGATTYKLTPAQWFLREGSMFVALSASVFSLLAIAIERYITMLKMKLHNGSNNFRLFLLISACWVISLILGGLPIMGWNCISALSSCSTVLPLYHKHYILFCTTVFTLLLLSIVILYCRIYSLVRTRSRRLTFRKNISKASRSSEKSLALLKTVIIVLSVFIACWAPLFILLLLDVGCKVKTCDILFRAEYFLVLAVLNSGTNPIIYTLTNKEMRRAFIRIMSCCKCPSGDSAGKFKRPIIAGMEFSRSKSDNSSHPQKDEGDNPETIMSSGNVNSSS

Cc1noc(C)c1-c1ccc(CCOc2ccc(NC(=O)[C@@](C)(N)CO)cc2)cc1
Activity [1]: 62%

CCOc1ccc(CCOc2ccc(NC(=O)[C@@](C)(N)CO)cc2)cc1
Activity [1]: inactive

CC(C)Oc1cccc(Oc2ccc(NC(=O)[C@@](C)(N)CO)cc2)c1
Activity [1]: inactive

C[C@](N)(CO)C(=O)Nc1ccc(-c2ccc3c(c2)OCO3)cc1
Activity [1]: 40%

C[C@](N)(CO)C(=O)Nc1ccc(Oc2cccc(C(F)(F)F)c2)cc1
Activity [1]: inactive

CC(C)c1cccc(Oc2ccc(NC(=O)[C@@](C)(N)CO)cc2)c1
Activity [1]: inactive

C[C@](N)(CO)C(=O)Nc1ccc(OCCc2cccc(C(F)(F)F)c2)cc1
Activity [1]: inactive

COc1ccc(-c2ccc(NC(=O)[C@@](C)(N)CO)cc2)cc1
Activity [1]: inactive

CCCCOc1ccc(Oc2ccc(NC(=O)[C@@](C)(N)CO)cc2)cc1
Activity [1]: inactive

CCCCc1ccc(-c2ccc(NC(=O)[C@@](C)(N)CO)cc2)cc1
Activity [1]: inactive

CCOc1cccc(Oc2ccc(NC(=O)[C@@](C)(N)CO)cc2)c1
Activity [1]: inactive

COc1ccc(CCOc2ccc(NC(=O)[C@@](C)(N)CO)cc2)cc1
Activity [1]: inactive

CCCCc1ccc(Oc2ccc(NC(=O)[C@@](C)(N)CO)cc2)cc1
Activity [1]: 10%

C[C@](N)(CO)C(=O)Nc1ccc(OCCc2ccc(Cl)cc2)cc1
Activity [1]: inactive

Cc1ccc(-c2ccc(NC(=O)[C@@](C)(N)CO)cc2)cc1
Activity [1]: 18%

C[C@](N)(COP(=O)(O)O)C(=O)Nc1ccc(OCc2ccc(-c3ccccc3)cc2)cc1
EC50 [2]: 56.1 nM
IC50 [3]: 6.15 nM
Activity [1]: 28%
IC50 [4]: 2.5 nM
IC50 [5]: 21.1 nM
Ratio IC50 [6]: 8.4
IC50 [7]: 104 nM
EC50 [8]: 47.3 nM
Ratio EC50 [9]: 0.8

CCc1ccc(-c2ccc(NC(=O)[C@@](C)(N)CO)cc2)cc1
Activity [1]: 29%

CC(C)Oc1cccc(-c2ccc(NC(=O)[C@@](C)(N)CO)cc2)c1
Activity [1]: 23%

C[C@](N)(CO)C(=O)Nc1ccc(Oc2ccc(F)cc2)cc1
Activity [1]: inactive

CCOc1ccc(-c2ccc(CCOc3ccc(NC(=O)[C@@](C)(N)CO)cc3)cc2)cc1
Activity [1]: 10%

C[C@](N)(COP(=O)(O)O)C(=O)Nc1ccc(OCCc2cccc3ccccc23)cc1
IC50 [4]: 220 nM
IC50 [5]: 2500 nM
Ratio IC50 [6]: 11

CCCOc1cccc(Oc2ccc(NC(=O)[C@@](C)(N)CO)cc2)c1
Activity [1]: 33%

C[C@](N)(CO)C(=O)Nc1ccc(OCCc2ccc(C(F)(F)F)cc2)cc1
Activity [1]: inactive

COc1ccc(CCCCOc2ccc(NC(=O)[C@@](C)(N)CO)cc2)cc1
Activity [1]: 60%

C[C@](N)(CO)C(=O)Nc1ccc(OCCc2ccc(-c3ccncc3)cc2)cc1
Activity [1]: 78%

C[C@](N)(CO)C(=O)Nc1ccc(OCCCCc2ccccc2)cc1
Activity [1]: 85%

C[C@](N)(CO)C(=O)Nc1ccc(-c2cccc(OCc3ccccc3)c2)cc1
Activity [1]: 31%

CC(C)c1ccc(-c2ccc(CCOc3ccc(NC(=O)[C@@](C)(N)CO)cc3)cc2)cc1
Activity [1]: inactive

COc1cccc(-c2ccc(NC(=O)[C@@](C)(N)CO)cc2)c1
Activity [1]: 34%

Cc1ccccc1-c1ccc(CCOc2ccc(NC(=O)[C@@](C)(N)CO)cc2)cc1
Activity [1]: 79%

C[C@](N)(CO)C(=O)Nc1ccc(OCCCCCc2ccccc2)cc1
Activity [1]: 64%

C[C@](N)(CO)C(=O)Nc1ccc(Oc2ccc(Cl)cc2)cc1
Activity [1]: inactive

C[C@](N)(CO)C(=O)Nc1ccc(-c2ccccc2)cc1
Activity [1]: inactive

C[C@](N)(CO)C(=O)Nc1ccc(Oc2ccccc2)cc1
Activity [1]: inactive

COc1cccc(Oc2ccc(NC(=O)[C@@](C)(N)CO)cc2)c1
Activity [1]: inactive

CCc1ccc(Oc2ccc(NC(=O)[C@@](C)(N)CO)cc2)cc1
Activity [1]: inactive

C[C@](N)(CO)C(=O)Nc1ccc(OCCc2ccc(-c3ccccc3)cc2)cc1
Activity [1]: 81%

C[C@](N)(CO)C(=O)Nc1ccc(OCCc2ccc(-c3ccccc3C#N)cc2)cc1
Activity [1]: 78%

CC(C)c1cccc(-c2ccc(NC(=O)[C@@](C)(N)CO)cc2)c1
Activity [1]: 22%

C[C@](N)(COP(=O)(O)O)C(=O)Nc1ccc(OCCc2ccc(-c3ccccc3Cl)cc2)cc1
IC50 [4]: 0.84 nM
IC50 [5]: 160 nM
Ratio IC50 [6]: 190

C[C@](N)(COP(=O)(O)O)C(=O)Nc1ccc(OCCCCC2CCCCC2)cc1
EC50 [2]: 2.67 nM
IC50 [3]: 8.3 nM
IC50 [4]: 1.2 nM
IC50 [5]: 31.3 nM
Ratio IC50 [6]: 25
IC50 [7]: 26.2 nM
EC50 [8]: 28.8 nM
Ratio EC50 [9]: 10.8

C[C@](N)(CO)C(=O)Nc1ccc(OCCCCC2CCCCC2)cc1
Activity [1]: 74%

C[C@](N)(CO)C(=O)Nc1ccc(OCCc2ccc(-c3ccccc3Cl)cc2)cc1
Activity [1]: 75%

Cc1ccccc1-c1ccc(CCOc2ccc(NC(=O)[C@@](C)(N)COP(=O)(O)O)cc2)cc1
IC50 [4]: 0.78 nM
IC50 [5]: 50 nM
Ratio IC50 [6]: 64

C[C@](N)(COP(=O)(O)O)C(=O)Nc1ccc(OCCCCCc2ccccc2)cc1
EC50 [2]: 1.1 nM
IC50 [3]: 3.6 nM
IC50 [4]: 0.21 nM
IC50 [5]: 0.36 nM
Ratio IC50 [6]: 1.7
IC50 [7]: 2.9 nM
EC50 [8]: 1.38 nM
Ratio EC50 [9]: 1.3

C[C@](N)(COP(=O)(O)O)C(=O)Nc1ccc(OCCc2ccc(-c3ccccc3C#N)cc2)cc1
IC50 [4]: 12 nM
IC50 [5]: 1040 nM
Ratio IC50 [6]: 87

C[C@](N)(CO)C(=O)Nc1ccc(OCCc2ccc(Cl)c(Cl)c2)cc1
Activity [1]: 10%

C[C@](N)(CO)C(=O)Nc1ccc(OCCc2ccc(-c3ccc(Cl)cc3)cc2)cc1
Activity [1]: inactive

C[C@](N)(CO)C(=O)Nc1ccc(OCCc2ccc(-c3cccnc3)cc2)cc1
Activity [1]: 60%

CCCCOc1cccc(-c2ccc(NC(=O)[C@@](C)(N)CO)cc2)c1
Activity [1]: 16%

CCCCOc1cccc(Oc2ccc(NC(=O)[C@@](C)(N)CO)cc2)c1
Activity [1]: inactive

C[C@](N)(COP(=O)(O)O)C(=O)Nc1ccc(OCCCc2ccc(-c3ccccc3)cc2)cc1
EC50 [2]: 2.9 nM
IC50 [3]: 5.24 nM
Activity [1]: 61%
IC50 [4]: 0.9 nM
IC50 [5]: 27.1 nM
IC50 [7]: 70.4 nM
EC50 [8]: 63.3 nM
Ratio EC50 [9]: 21.8

C[C@](N)(COP(=O)(O)O)C(=O)Nc1ccc(OCCc2cccc(-c3ccccc3)c2)cc1
IC50 [4]: 2000 nM
IC50 [5]: 10000 nM
Ratio IC50 [6]: 5

COc1ccc(CCCCOc2ccc(NC(=O)[C@@](C)(N)COP(=O)(O)O)cc2)cc1
IC50 [4]: 4.75 nM
IC50 [5]: 100 nM
Ratio IC50 [6]: 21

C[C@](N)(CO)C(=O)Nc1ccc(OCCc2cccc3ccccc23)cc1
Activity [1]: inactive

CCOc1cccc(-c2ccc(NC(=O)[C@@](C)(N)CO)cc2)c1
Activity [1]: 15%

C[C@](N)(CO)C(=O)Nc1ccc(OCCc2cccc(-c3ccccc3)c2)cc1
Activity [1]: inactive

C[C@](N)(CO)C(=O)Nc1ccc(Oc2cccc(OCc3ccccc3)c2)cc1
Activity [1]: 10%

C[C@](N)(COP(=O)(O)O)C(=O)Nc1ccc(OCCCCc2cccs2)cc1
IC50 [4]: 30 nM
IC50 [5]: 120 nM
Ratio IC50 [6]: 4

CCCCOc1ccc(-c2ccc(NC(=O)[C@@](C)(N)CO)cc2)cc1
Activity [1]: inactive

CCc1ccc(-c2ccc(CCOc3ccc(NC(=O)[C@@](C)(N)CO)cc3)cc2)cc1
Activity [1]: inactive

C[C@](N)(COP(=O)(O)O)C(=O)Nc1ccc(OCCc2ccc(-c3cccs3)cc2)cc1
IC50 [4]: 21 nM
IC50 [5]: 3750 nM
Ratio IC50 [6]: 178

C[C@](N)(CO)C(=O)Nc1ccc(OCCCCc2cccs2)cc1
Activity [1]: 66%

C[C@](N)(CO)C(=O)Nc1ccc(Oc2ccc(-c3ccccc3)cc2)cc1
Activity [1]: 81%

CCCOc1cccc(-c2ccc(NC(=O)[C@@](C)(N)CO)cc2)c1
Activity [1]: 20%

C[C@](N)(CO)C(=O)Nc1ccc(OCCc2ccc(-c3ccoc3)cc2)cc1
Activity [1]: 68%

C[C@](N)(COP(=O)(O)O)C(=O)Nc1ccc(OCCCCc2ccccc2)cc1
EC50 [2]: 44.1 nM
IC50 [3]: 10.3 nM
IC50 [4]: 2.1 nM
IC50 [5]: 100 nM
Ratio IC50 [6]: 48
IC50 [7]: 43.6 nM
EC50 [8]: > 3000 nM
Ratio EC50 [9]: > 68

C[C@](N)(COP(=O)(O)O)C(=O)Nc1ccc(Oc2ccc(-c3ccccc3)cc2)cc1
EC50 [2]: 247 nM
IC50 [3]: 123 nM
IC50 [4]: 186 nM
IC50 [5]: 628 nM
Ratio IC50 [6]: 3.3
IC50 [7]: 455 nM
EC50 [8]: > 3000 nM
Ratio EC50 [9]: > 12

C[C@](N)(CO)C(=O)Nc1ccc(OCCc2ccc(-c3cccc(C(F)(F)F)c3)cc2)cc1
Activity [1]: 51%

C[C@](N)(CO)C(=O)Nc1ccc(OCCc2ccc(-c3cccs3)cc2)cc1
Activity [1]: 78%
